# According to ChEMBL document CHEMBL1932930, “Synthesis and biological assessment of novel 2-thiazolylhydrazones and computational analysis of their recognition by monoamine oxidase B” (Eur J Med Chem, 2012):
# Legend:
# [1] = substrate: NCCc1ccc(O)cc1; assay: Activity of human recombinant MAO-B expressed in baculovirus infected BTI-TN-5B1-4 insect cells assessed as hydrogen peroxide production after 15 mins by fluorimetric method
# In short: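 Microsomal hMAO-B (specific activity 22 nmol p-tyramine/min/mg protein), adjusted to oxidize 165 pmol p-tyramine/min in controls. It was preincubated 15 min at 37 °C with drug in 0.05 M sodium phosphate pH 7.4, then started with 1 mM p-tyramine (final). Resorufin fluorescence (ex 545/em 590) from Amplex Red/peroxidase was read over 15 min at 37 °C, in the dark. Controls used DMSO vehicle.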
# [2] = substrate: NCCc1ccc(O)cc1; assay: Activity of human recombinant MAO-A expressed in baculovirus infected BTI-TN-5B1-4 insect cells assessed as hydrogen peroxide production after 15 mins by fluorimetric method
# In short: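 Microsomal hMAO-A (specific activity 150 nmol p-tyramine/min/mg protein), dosed to oxidize 165 pmol p-tyramine/min in controls. It was preincubated 15 min at 37 °C in 0.05 M sodium phosphate pH 7.4 with test drug, then started with 1 mM p-tyramine (final). H2O2 was read as Amplex Red/peroxidase resorufin fluorescence (ex 545/em 590) over 15 min at 37 °C, in the dark.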
Protein,Km [1],Vmax [1],Km [2],Vmax [2]
Amine oxidase [flavin-containing] B (Homo sapiens) (protein) MSNKCDVVVVGGGISGMAAAKLLHDSGLNVVVLEARDRVGGRTYTLRNQKVKYVDLGGSYVGPTQNRILRLAKELGLETYKVNEVERLIHHVKGKSYPFRGPFPPVWNPITYLDHNNFWRTMDDMGREIPSDAPWKAPLAEEWDNMTMKELLDKLCWTESAKQLATLFVNLCVTAETHEVSALWFLWYVKQCGGTTRIISTTNGGQERKFVGGSGQVSERIMDLLGDRVKLERPVIYIDQTRENVLVETLNHEMYEAKYVISAIPPTLGMKIHFNPPLPMMRNQMITRVPLGSVIKCIVYYKEPFWRKKDYCGTMIIDGEEAPVAYTLDDTKPEGNYAAIMGFILAHKARKLARLTKEERLKKLCELYAKVLGSLEALEPVHYEEKNWCEEQYSGGCYTTYFPPGILTQYGRVLRQPVDRIYFAGTETATHWSGYMEGAVEAGERAAREILHAMGKIPEDEIWQSEPESVDVPAQPITTTFLERHLPSVPGLLRLIGLTTIFSATALGFLAHKRGLLVRV,105 µM,0.0289 µmol/min/mg,,
Amine oxidase [flavin-containing] A (Homo sapiens) (protein) MENQEKASIAGHMFDVVVIGGGISGLSAAKLLTEYGVSVLVLEARDRVGGRTYTIRNEHVDYVDVGGAYVGPTQNRILRLSKELGIETYKVNVSERLVQYVKGKTYPFRGAFPPVWNPIAYLDYNNLWRTIDNMGKEIPTDAPWEAQHADKWDKMTMKELIDKICWTKTARRFAYLFVNINVTSEPHEVSALWFLWYVKQCGGTTRIFSVTNGGQERKFVGGSGQVSERIMDLLGDQVKLNHPVTHVDQSSDNIIIETLNHEHYECKYVINAIPPTLTAKIHFRPELPAERNQLIQRLPMGAVIKCMMYYKEAFWKKKDYCGCMIIEDEDAPISITLDDTKPDGSLPAIMGFILARKADRLAKLHKEIRKKKICELYAKVLGSQEALHPVHYEEKNWCEEQYSGGCYTAYFPPGIMTQYGRVIRQPVGRIFFAGTETATKWSGYMEGAVEAGERAAREVLNGLGKVTEKDIWVQEPESKDVPAVEITHTFWERNLPSVSGLLKIIGFSTSVTALGFVLYKYKLLPRS,,,514 µM,0.301 µmol/min/mg
